Results from ChEMBL document CHEMBL1138564, “Microwave-induced synthesis and anti-microbial activities of 7,10,11,12-tetrahydrobenzo[c]acridin-8(9H)-one derivatives” (2009).
≈ marks a conversion by molar mass, not a printed value. Calls of active or inactive are those of the source. The calls are words filed in the database; no cut-off is given here.

Columns and labels:
Aspergillus flavus [1] = assay: Antimicrobial activity against Aspergillus flavus NCIM 902 at 500 ug/disk after 72 hrs by disk diffusion method; format: functional; settings: NCIM 902, 72 h, read-out: DIZ
Procedure, shortened: (§1)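 Disc diffusion on Sabouraud's dextrose agar. 100 µl of fungal suspension at 10⁶ CFU/ml is spread on the plate. Discs carry test compounds at two loadings in DMSO; DMSO alone is the negative control. Clotrimazole disc is the positive reference. Plates are incubated at 27 °C for 72 h, and the zone of inhibition diameter is measured.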

Aliivibrio fischeri [2] = assay: Antimicrobial activity against Vibrio fischeri NCIM 2154 after 24 hrs by serial dilution method; format: functional; settings: NCIM 2154, 24 h
Pseudomonas aeruginosa = assay: Antimicrobial activity against Pseudomonas aeruginosa NCIM 2200 at 500 ug/disk after 24 hrs by disk diffusion method; format: functional
Procedure, shortened: (§2)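 Disc diffusion. 100 µl of bacterial suspension at 10⁸ CFU/ml was spread on Mueller–Hinton agar. Discs loaded with test compound dissolved in DMSO were placed on the lawn, with a DMSO-only disc as negative control. Plates were incubated at 37 °C for 24 h, and the inhibition zone diameter was measured.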

Aspergillus parasiticus [3] = assay: Antimicrobial activity against Aspergillus parasiticus NCIM 904 at 500 ug/disk after 72 hrs by disk diffusion method; format: functional; settings: NCIM 904, 72 h, read-out: DIZ; procedure, shortened: as §1
Aliivibrio fischeri [4] = assay: Antimicrobial activity against Vibrio fischeri NCIM 2154 at 500 ug/disk after 24 hrs by disk diffusion method; format: functional; settings: NCIM 2154, 24 h, read-out: DIZ; procedure, shortened: as §2
Staphylococcus [5] = assay: Antimicrobial activity against Staphylococcus albus NCIM 2178 at 1000 ug/disk after 24 hrs by disk diffusion method; format: functional; procedure, shortened: as §2
Salmonella typhimurium = assay: Antimicrobial activity against Salmonella Typhimurium NCIM 2501 at 1000 ug/disk after 24 hrs by disk diffusion method; format: functional, Salmonella enterica subsp. enterica serovar Typhimurium; settings: Salmonella enterica, NCIM 2501, 24 h; read-out: DIZ; procedure, shortened: as §2
[6] = test system: Rhodococcus corynebacterioides; assay: Antimicrobial activity against Corynebacterium rubrum NCIM 2252 at 500 ug/disk after 24 hrs by disk diffusion method; format: functional; settings: Rhodococcoides corynebacterioides
Procedure, shortened: (§3)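 Disc diffusion on Mueller–Hinton agar. 100 µl of bacterial suspension at 10⁸ CFU/ml is spread on the plate. Discs carry test compounds at two loadings, dissolved in DMSO; DMSO alone serves as negative control. Ofloxacin disc is the positive reference. Plates are incubated at 37 °C for 24 h, and the inhibition zone diameter is measured.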

Escherichia coli [7] = assay: Antimicrobial activity against Escherichia coli NCIM 2065 after 24 hrs by serial dilution method; format: functional; settings: NCIM 2065, 24 h
Procedure, shortened: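 Broth dilution MIC in nutrient broth, run only for organisms found sensitive in disc diffusion. Compounds are two-fold serially diluted in 1 ml sterile broth per tube, spanning 3.9 to 1000. Inoculated tubes are incubated at 37 °C for 24 h.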

Lipomyces lipofer [8] = assay: Antimicrobial activity against Lipomyces lipofer NCIM 3252 at 500 ug/disk after 72 hrs by disk diffusion method; format: functional; procedure, shortened: as §1
Trichoderma viride [9] = assay: Antimicrobial activity against Trichoderma viride NCIM 1195 at 500 ug/disk after 72 hrs by disk diffusion method; format: functional; settings: NCIM 1195, 72 h, read-out: DIZ
Procedure, shortened: (§4)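 Fungal disc diffusion. 100 µl of suspension at 10⁶ CFU/ml was spread on Sabouraud's dextrose agar. Discs carrying test compound in DMSO were applied, with a DMSO-only disc as negative control. Plates were incubated at 27 °C for 72 h, and the zone of inhibition diameter was measured.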

Aspergillus flavus [10] = assay: Antimicrobial activity against Aspergillus flavus NCIM 902 after 72 hrs by serial dilution method; format: functional; settings: NCIM 535, 72 h, in the assay text read “NCIM 535” for “NCIM 902”
Procedure, shortened: (§5)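 MIC by broth dilution in Sabouraud's dextrose broth, only for fungi sensitive in disc diffusion. Two-fold serial dilutions of compounds are made in 1 ml broth per tube, range 3.9 to 1000. Inoculated tubes are incubated at 27 °C for 72 h.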

[11] = test system: Rhodococcus corynebacterioides; assay: Antimicrobial activity against Corynebacterium rubrum NCIM 2252 at 1000 ug/disk after 24 hrs by disk diffusion method; format: functional; settings: Rhodococcoides corynebacterioides; procedure, shortened: as §3
Bacillus cereus [12] = assay: Antimicrobial activity against Bacillus cereus NCIM 2155 at 500 ug/disk after 24 hrs by disk diffusion method; format: functional; settings: NCIM 2155, 24 h, read-out: DIZ; procedure, shortened: as §3
Rhodotorula mucilaginosa = assay: Antimicrobial activity against Rhodotorula rubra NCIM 3174 at 500 ug/disk after 72 hrs by disk diffusion method; format: functional; settings: NCIM 3174, 72 h, read-out: DIZ; procedure, shortened: as §4
Bacillus cereus [13] = assay: Antimicrobial activity against Bacillus cereus NCIM 2155 at 1000 ug/disk after 24 hrs by disk diffusion method; format: functional; settings: NCIM 2155, 24 h, read-out: DIZ; procedure, shortened: as §3
Escherichia coli [14] = assay: Antimicrobial activity against Escherichia coli NCIM 2065 at 1000 ug/disk after 24 hrs by disk diffusion method; format: functional; settings: NCIM 2065, 24 h, read-out: DIZ; procedure, shortened: as §3
Aspergillus fumigatus [15] = assay: Antimicrobial activity against Aspergillus fumigatus NCIM 902 at 1000 ug/disk after 72 hrs by disk diffusion method; format: functional; settings: NCIM 902, 72 h, read-out: DIZ; procedure, shortened: as §1
Bacillus subtilis = assay: Antimicrobial activity against Bacillus subtilis NCIM 2063 at 500 ug/disk after 24 hrs by disk diffusion method; format: functional; procedure, shortened: as §3
Escherichia coli [16] = assay: Antimicrobial activity against Escherichia coli NCIM 2065 at 500 ug/disk after 24 hrs by disk diffusion method; format: functional; settings: NCIM 2065, 24 h, read-out: DIZ; procedure, shortened: as §3
Aspergillus parasiticus [17] = assay: Antimicrobial activity against Aspergillus parasiticus NCIM 904 after 72 hrs by serial dilution method; format: functional; settings: NCIM 904, 72 h; procedure, shortened: as §5
Aspergillus flavus [18] = assay: Antimicrobial activity against Aspergillus flavus NCIM 902 at 1000 ug/disk after 72 hrs by disk diffusion method; format: functional; settings: NCIM 902, 72 h, read-out: DIZ; procedure, shortened: as §1
Lipomyces lipofer [19] = assay: Antimicrobial activity against Lipomyces lipofer NCIM 3252 at 1000 ug/disk after 72 hrs by disk diffusion method; format: functional; settings: NCIM 3252, 72 h, read-out: DIZ; procedure, shortened: as §1
Aspergillus fumigatus [20] = assay: Antimicrobial activity against Aspergillus fumigatus NCIM 902 at 500 ug/disk after 72 hrs by disk diffusion method; format: functional; procedure, shortened: as §1
Proteus vulgaris [21] = assay: Antimicrobial activity against Proteus vulgaris NCIM 2027 at 500 ug/disk after 24 hrs by disk diffusion method; format: functional; procedure, shortened: as §3
Penicillium chrysogenum [22] = assay: Antimicrobial activity against Penicillium chrysogenum NCIM 707 at 1000 ug/disk after 72 hrs by disk diffusion method; format: functional; procedure, shortened: as §1
Staphylococcus [23] = assay: Antimicrobial activity against Staphylococcus albus NCIM 2178 at 500 ug/disk after 24 hrs by disk diffusion method; format: functional; procedure, shortened: as §2
Proteus vulgaris [24] = assay: Antimicrobial activity against Proteus vulgaris NCIM 2027 at 1000 ug/disk after 24 hrs by disk diffusion method; format: functional; procedure, shortened: as §3
Penicillium chrysogenum [25] = assay: Antimicrobial activity against Penicillium chrysogenum NCIM 707 at 500 ug/disk after 72 hrs by disk diffusion method; format: functional; procedure, shortened: as §1
Trichoderma viride [26] = assay: Antimicrobial activity against Trichoderma viride NCIM 1195 after 72 hrs by serial dilution method; format: functional; settings: NCIM 1195, 72 h
Procedure, shortened: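 MIC by broth dilution in Sabouraud's dextrose broth, run only on fungi found sensitive in the disc assay. Twofold serial dilutions were made in 1 ml broth per tube, covering 3.9 to 1000. Inoculated tubes were incubated at 27 °C for 72 h.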

Trichoderma viride [27] = assay: Antimicrobial activity against Trichoderma viride NCIM 1195 at 1000 ug/disk after 72 hrs by disk diffusion method; format: functional; settings: NCIM 1195, 72 h, read-out: DIZ; procedure, shortened: as §4
Klebsiella aerogenes = assay: Antimicrobial activity against Klebsiella aerogenes NCIM 2239 at 500 ug/disk after 24 hrs by disk diffusion method; format: functional; procedure, shortened: as §3

Row | SMILES | zone of inhibition at 500 µg/disc (Aspergillus flavus [1]) [mm] | MIC (Aliivibrio fischeri [2]) [mg/L] | diameter of the inhibition zone (DIZ) (Pseudomonas aeruginosa) | zone of inhibition at 500 µg/disc (Aspergillus parasiticus [3]) [mm] | zone of inhibition at 500 µg/disc (Aliivibrio fischeri [4]) [mm] | diameter of the inhibition zone (DIZ) (Staphylococcus [5]) | zone of inhibition at 1000 µg/disc (Salmonella typhimurium) [mm] | MIC (Escherichia coli [7]) [mg/L] | zone of inhibition at 500 µg/disc (Trichoderma viride [9]) [mm] | MIC (Aspergillus flavus [10]) [mg/L] | zone of inhibition at 500 µg/disc (Bacillus cereus [12]) [mm] | zone of inhibition at 500 µg/disc (Rhodotorula mucilaginosa) [mm] | zone of inhibition at 1000 µg/disc (Bacillus cereus [13]) [mm] | zone of inhibition at 1000 µg/disc (Escherichia coli [14]) [mm] | zone of inhibition at 1000 µg/disc (Aspergillus fumigatus [15]) [mm] | zone of inhibition at 500 µg/disc (Escherichia coli [16]) [mm] | MIC (Aspergillus parasiticus [17]) [mg/L] | zone of inhibition at 1000 µg/disc (Aspergillus flavus [18]) [mm] | zone of inhibition at 1000 µg/disc (Lipomyces lipofer [19]) [mm] | diameter of the inhibition zone (DIZ) (Aspergillus fumigatus [20]) | other results
1 | CC1(C)CC(=O)C2=C(C1)Nc1c(ccc3ccccc13)C2c1ccccc1Cl (centres undefined) | 8 | 62.5 (≈ 161 µM) | inactive | 8 | 7 | inactive | 13 | 125 (≈ 322 µM) | 7 | 62.5 (≈ 161 µM) | 8 | 10 | 11 | 8 | 8 | 7 | 62.5 (≈ 161 µM) | 10 | 10 | inactive | diameter of the inhibition zone (DIZ) [6]: inactive; zone of inhibition at 500 µg/disc (Lipomyces lipofer [8]; NCIM 3252, 72 h, read-out: DIZ): 7 mm; diameter of the inhibition zone (DIZ) [11]: inactive; zone of inhibition at 500 µg/disc (Bacillus subtilis; NCIM 2063, 24 h, read-out: DIZ): 7 mm; diameter of the inhibition zone (DIZ) (Proteus vulgaris [21]): inactive; diameter of the inhibition zone (DIZ) (Penicillium chrysogenum [22]): inactive; diameter of the inhibition zone (DIZ) (Staphylococcus [23]): inactive; diameter of the inhibition zone (DIZ) (Proteus vulgaris [24]): inactive; diameter of the inhibition zone (DIZ) (Penicillium chrysogenum [25]): inactive; MIC (Trichoderma viride [26]): 125 mg/L (≈ 322 µM); zone of inhibition at 1000 µg/disc (Trichoderma viride [27]): 8 mm; diameter of the inhibition zone (DIZ) (Klebsiella aerogenes): inactive
2 | CC1(C)CC(=O)C2=C(C1)Nc1c(ccc3ccccc13)C2c1cccc(Cl)c1 (centres undefined) | 9 | 125 (≈ 322 µM) | inactive | 11 | 7 | inactive | 10 | 125 (≈ 322 µM) | 10 | 62.5 (≈ 161 µM) | 9 | 7 | 10 | 8 | 9 | 7 | 31.2 (≈ 80.4 µM) | 10 | 8 | inactive | zone of inhibition at 500 µg/disc ([6]; NCIM 2252, 24 h, read-out: DIZ): 7 mm; diameter of the inhibition zone (DIZ) (Lipomyces lipofer [8]): inactive; zone of inhibition at 1000 µg/disc ([11]; NCIM 2252, 24 h, read-out: DIZ): 8 mm; diameter of the inhibition zone (DIZ) (Bacillus subtilis): inactive; diameter of the inhibition zone (DIZ) (Proteus vulgaris [21]): inactive; zone of inhibition at 1000 µg/disc (Penicillium chrysogenum [22]; NCIM 707, 72 h, read-out: DIZ): 10 mm; diameter of the inhibition zone (DIZ) (Staphylococcus [23]): inactive; diameter of the inhibition zone (DIZ) (Proteus vulgaris [24]): inactive; zone of inhibition at 500 µg/disc (Penicillium chrysogenum [25]; NCIM 707, 72 h, read-out: DIZ): 7 mm; MIC (Trichoderma viride [26]): 15.6 mg/L (≈ 40.2 µM); zone of inhibition at 1000 µg/disc (Trichoderma viride [27]): 13 mm; diameter of the inhibition zone (DIZ) (Klebsiella aerogenes): inactive
